Test results: paper PMC3103606 (Chemico-biological interactions, 2011)
pIC50: −log10 of the molar value.

Key:
Assay type in all cases: biochemical
ALDH1A1 = biological target: T1, ALDH1A1 (Homo sapiens, UniProt P00352); assay: Isoenzyme selectivity: ALDH1A1 dehydrogenase activity; conditions: 10 μM concentration, aldehyde oxidation
T1 sequence (P00352 1-501): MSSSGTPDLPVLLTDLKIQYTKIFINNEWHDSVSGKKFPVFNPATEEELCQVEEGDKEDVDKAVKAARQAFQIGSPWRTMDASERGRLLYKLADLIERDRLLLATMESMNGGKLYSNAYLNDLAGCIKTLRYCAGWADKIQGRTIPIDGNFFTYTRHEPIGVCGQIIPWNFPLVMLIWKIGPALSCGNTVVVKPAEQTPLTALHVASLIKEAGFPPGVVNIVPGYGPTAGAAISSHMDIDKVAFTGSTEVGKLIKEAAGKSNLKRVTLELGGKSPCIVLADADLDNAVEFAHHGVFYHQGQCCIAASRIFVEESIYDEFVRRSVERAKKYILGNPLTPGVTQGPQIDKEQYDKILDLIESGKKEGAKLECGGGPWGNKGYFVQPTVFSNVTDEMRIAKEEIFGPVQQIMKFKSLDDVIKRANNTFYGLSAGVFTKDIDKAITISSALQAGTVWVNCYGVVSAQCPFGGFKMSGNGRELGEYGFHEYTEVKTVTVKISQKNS

ALDH3A1 [1] = biological target: T2, ALDH3A1 (Homo sapiens, UniProt P30838); assay: ALDH3A1 dehydrogenase assay; conditions: read-out: (Dehydrogenase assay) IC50; ALDH3A1, 1 mM benzaldehyde, […] NADP+, pH 7.5
T2 sequence (P30838 1-453): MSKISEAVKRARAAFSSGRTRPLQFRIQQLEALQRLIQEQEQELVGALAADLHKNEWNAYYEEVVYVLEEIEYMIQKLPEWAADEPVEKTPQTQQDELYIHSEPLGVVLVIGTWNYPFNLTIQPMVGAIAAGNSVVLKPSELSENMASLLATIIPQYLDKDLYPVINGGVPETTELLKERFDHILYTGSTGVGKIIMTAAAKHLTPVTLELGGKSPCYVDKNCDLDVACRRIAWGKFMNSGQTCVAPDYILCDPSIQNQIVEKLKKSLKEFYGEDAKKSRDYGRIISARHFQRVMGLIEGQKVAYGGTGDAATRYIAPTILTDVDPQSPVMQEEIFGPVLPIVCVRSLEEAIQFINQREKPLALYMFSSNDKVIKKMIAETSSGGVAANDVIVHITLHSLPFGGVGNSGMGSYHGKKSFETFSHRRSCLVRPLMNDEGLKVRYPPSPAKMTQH

ALDH3A1 [2] = biological target: T2, ALDH3A1; assay: ALDH3A1 esterase assay; conditions: read-out: (Esterase assay) IC50; ALDH3A1, 0.8 mM para-nitrophenylacetate, pH 7.5
How it was run: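 Reactions used nickel-NTA/Q-sepharose-purified recombinant ALDH3A1 at 180 nM in 25 mM sodium HEPES. Inhibitor was preincubated with enzyme for 2 min, and 0.8 mM para-nitrophenylacetate then started the reaction. para-Nitrophenol formation was read spectrophotometrically at 405 nm (ε 18,000 M−1cm−1).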

ALDH2 = biological target: T3, ALDH2 (Homo sapiens, UniProt P05091); assay: Isoenzyme selectivity: ALDH2 dehydrogenase activity; conditions: 10 μM concentration, aldehyde oxidation
T3 sequence (P05091 18-517): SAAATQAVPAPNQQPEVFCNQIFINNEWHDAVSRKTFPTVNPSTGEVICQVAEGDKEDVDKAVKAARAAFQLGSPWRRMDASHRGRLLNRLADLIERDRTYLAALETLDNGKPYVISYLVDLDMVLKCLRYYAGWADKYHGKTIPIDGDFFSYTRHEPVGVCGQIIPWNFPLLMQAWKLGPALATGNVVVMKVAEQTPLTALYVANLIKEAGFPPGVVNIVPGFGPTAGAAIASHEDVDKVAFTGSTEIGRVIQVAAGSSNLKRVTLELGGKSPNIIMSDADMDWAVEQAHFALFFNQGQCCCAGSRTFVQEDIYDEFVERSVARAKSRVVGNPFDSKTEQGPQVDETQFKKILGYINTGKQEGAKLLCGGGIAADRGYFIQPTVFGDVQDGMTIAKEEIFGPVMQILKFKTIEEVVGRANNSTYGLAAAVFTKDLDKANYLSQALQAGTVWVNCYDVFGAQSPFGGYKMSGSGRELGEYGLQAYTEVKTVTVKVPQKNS

inhibition of ALDH1A1 (ALDH1A1) | pIC50 (ALDH3A1 [1]) | pIC50 (ALDH3A1 [2]) | inhibition of ALDH2 (ALDH2) | SMILES
less than 10% | 5.30 | 6.30 | less than 10% | CC(=O)Nc1ccc(Nc2ccc(S(C)(=O)=O)cc2[N+](=O)[O-])cc1 [CB29]
 | 5.82 | 6.00 |  | CCSc1nnc2c(n1)OC(C(=O)c1ccc(OC)cc1)Nc1ccccc1-2 (centres unmarked) [CD5]
 | 5.20 | 5.66 |  | CCOC(=O)CN1C(=O)C(O)(CC(=O)c2ccncc2)c2ccccc21 (centres unmarked) [CD8]
